RGS4 inh – human RGS4 inhibition. HEK293 M3R/RGS4 inducible, Fluo-4 calcium flux; hits give high values; triggered by carbachol at its EC20. B-score at 10 µM. AID 463165. hit rate 0.45% among 310,000;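 active = B-score, a plate-corrected calcium signal, over three deviations above library mean, with baseline fluorescence within five deviations of library mean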;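 note: RGS4 expression induced by doxycycline in cells with stable M3 receptor; B-score is computed from the integrated fluorescence ratio over baseline after carbachol; higher B-score means a larger calcium signal and so more RGS4 inhibition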
Target sequence (P49798 whole entry, looked up): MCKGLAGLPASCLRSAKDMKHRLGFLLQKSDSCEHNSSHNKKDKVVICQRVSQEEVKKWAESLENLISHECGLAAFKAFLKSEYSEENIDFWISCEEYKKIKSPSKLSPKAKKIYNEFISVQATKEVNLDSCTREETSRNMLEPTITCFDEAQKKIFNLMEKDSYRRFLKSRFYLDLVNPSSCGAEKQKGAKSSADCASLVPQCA
MrgX1 ag – human MrgX1 receptor agonism, primary screen; AID 588627; MrgX1-HEK293 cells, Fluo-4 calcium fluorescence, agonist mode; hits give high values; hit rate 0.44% among 310,000; B-score at 10 µM;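 active = calcium response B-score plate-corrected fluorescence ratio at least 3 library SD, with starting fluorescence B-score inside 5 SD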
Target sequence (Q96LB2 whole entry, looked up): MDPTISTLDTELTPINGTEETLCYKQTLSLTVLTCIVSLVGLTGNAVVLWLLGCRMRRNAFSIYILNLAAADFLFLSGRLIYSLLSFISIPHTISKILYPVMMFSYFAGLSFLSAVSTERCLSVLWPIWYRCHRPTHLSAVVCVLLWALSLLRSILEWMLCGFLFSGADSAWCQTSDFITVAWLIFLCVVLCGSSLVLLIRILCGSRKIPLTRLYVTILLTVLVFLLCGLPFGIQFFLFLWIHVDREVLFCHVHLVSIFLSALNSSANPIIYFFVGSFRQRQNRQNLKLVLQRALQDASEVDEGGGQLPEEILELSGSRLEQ
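System: HEK293 cells stably expressing human MrgX1 receptor; Dosing: test compound in the initial addition of three; Schedule: overnight plating, then 30 min 37 °C plus 30 min room-temperature dye loading; Detection: kinetic calcium dye fluorescence, Fluo-4 NW; Controls: per-plate positive and negative controls for Z′ factor.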
MrgX1 PAM – allosterically activates human MrgX1 receptor signaling; MrgX1-HEK293, Fluo-4 calcium flux, FDSS; hits give high values; Q96LB2; B-score at 10 µM; hit rate 0.63% among 310,000;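 active = plate-corrected calcium response at least 3 library SD above typical, normal starting fluorescence, not activating the receptor alone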;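 note: compound read alongside a low EC10 to EC30 dose of BAM8-22 agonist; peak minus trough fluorescence over baseline measured at the second addition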
MrgX1 antagonist – blocks BAM8-22 activation of human MrgX1 receptor; Q96LB2; MRGX1-HEK293 calcium flux, Fluo-4, BAM8-22 antagonism; hits give low values; B-score at 10 µM; hit rate 1.3% among 310,000;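 active = calcium-response B-score plate-corrected more than 3 library SD below zero, starting fluorescence within 5 deviations, no agonist response on first addition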;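 note: peak minus trough fluorescence over baseline after final BAM8-22 challenge near maximal dose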
RGS4 pot – RGS4 potentiation or activation; HEK293 M3R/inducible RGS4, carbachol calcium flux Fluo4; hits give low values; B-score at 10 µM; hit rate 0.92% among 310,000;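 active = B-score of the integrated calcium signal more than 4 SD below the library mean, with starting fluorescence not abnormally high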;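 note: negative B-score means reduced calcium response which marks RGS4 activation or potentiation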
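test system = HEK293 cells with stable M3R and inducible RGS4 | schedule = recording 10 s baseline at 1 Hz, 100 s post-agonist | technique = Fluo4-AM (2 µM) calcium-flux fluorescence, kinetic read | measure = Agonist-evoked peak-minus-minimum fluorescence over baseline, integrated ratio, B score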
MrgX1 ant reconf – reconfirmed antagonist of human MrgX1 receptor signaling. MrgX1-HEK293, BAM8-22 calcium flux, Fluo-4; hits give low values. hit rate 19% among 2,300. remaining BAM8-22 calcium response % of control (hits give low values), % at 10 µM. shares compounds with MrgX1 antagonist;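 active = remaining agonist calcium response no higher than 100% minus 3 SD of agonist-only control wells, with starting fluorescence near control levels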;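 note: agonist BAM8-22 given at a near maximal EC90 to ECmax level; peak minus minimum fluorescence divided by baseline after agonist addition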
HEK293 Ca flux – counter-screen for MrgX1 antagonists: effect in parental HEK293 cells | hit rate 2% among 4,000 | AID 624111 | fluorescence ratio F(max-min)/F0 at 10 µM | shares compounds with MrgX1 antagonist | Fluo-4 calcium fluorescence, FDSS;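 active = duplicate-averaged calcium fluorescence ratio at least three times the standard deviation of buffer wells, a nonspecific response in parental cells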
HEK293 Ca counter – activity in parental HEK293 cells without MrgX1. AID 624114. fluorescence ratio F(max-min)/F0 at 10 µM. shares compounds with MrgX1 antagonist. hit rate 0.4% among 4,000. parental HEK293 calcium flux, Fluo-4 fluorescence ratio; hits give high values;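 active = calcium fluorescence ratio, averaged over duplicates, at least 3 SD of the buffer-well ratio, meaning a nonspecific response in receptor-free cells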;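 note: untransfected parental HEK293 lacking MrgX1 used as counterscreen for MrgX1 allosteric activators; fluorescence change taken during the second addition on a kinetic imager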
HEK293 Ca cntr2 – counter-screen for MrgX1 activators: effect in parental HEK293 cells; AID 624115; Fluo-4 calcium fluorescence (FDSS); hits give high values; fluorescence ratio F(max-min)/F0 at 10 µM; hit rate 8.7% among 4,000; shares compounds with MrgX1 antagonist;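 active = calcium fluorescence ratio at least three times the spread of buffer wells, meaning a non-specific response in parental cells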
An asterisk follows results filed as active; i = inactive; / = no result given. Most compounds without a hit are left out; they make up all but 3.5% or so of the library.

SMILES	RGS4 inh	MrgX1 ag	MrgX1 PAM	MrgX1 antagonist	RGS4 pot	MrgX1 ant reconf	HEK293 Ca flux	HEK293 Ca counter	HEK293 Ca cntr2
CCOn1c(=O)c(-c2ccc(OC)cc2)[n+]([O-])c2ccccc21	i	i	i	i	i	/	/	/	/
Nn1c(Cc2cccc3ccccc23)nnc1SCc1c(F)cccc1Cl	i	i	i	i	i	/	/	/	/
CCOc1ccc(-c2c(C(=O)N/N=C/c3sccc3C)nnn2-c2nonc2N)cc1	i	i	i	i	i	/	/	/	/
CC1=NOC(=O)/C1=C\c1ccc(-c2ccc(Br)cc2)o1	i	/	/	/	i	/	/	/	/
CCOc1ccc(N2CC(NC(=O)c3ccc4ccccc4c3)CC2=O)cc1 (stereo not drawn)	i	i	i	i	i	/	/	/	/
COc1ccc(C)cc1NC(=O)CCN1CC(C)OC(C)C1 (stereo not drawn)	i	i	i	-5.1*	i	i	i	i	i
CCN1C(=O)[C@H]2[C@@H](c3ccc(C)cc3)N3C(=O)N(c4cccc(Cl)c4)C(=O)[C@@]3(Cc3ccccc3)[C@H]2C1=O	i	i	i	-5.2*	i	i	i	i	i
COc1ccccc1NS(=O)(=O)c1cc(NC(=O)C(C)(C)C)ccc1N1CCOCC1	i	i	i	-4.6*	i	82%*	i	i	i
COc1ccc(OCC(=O)Nc2ccccc2N2CCN(C)CC2)cc1	i	i	i	i	i	/	/	/	/
Cc1ccc(NC(=O)c2ccccc2-c2ccccc2C(=O)O)cc1	i	i	i	-6.6*	i	i	i	i	i
CCCCN(C(=O)c1ccc2c(c1)S(=O)(=O)N=C1CCCCCN12)c1c(N)n(CCCC)c(=O)[nH]c1=O	i	i	i	i	i	/	/	/	/
Cc1nc(-c2noc(-c3ccc(Cl)cc3)n2)c(C(F)(F)F)o1	i	i	i	i	i	/	/	/	/
O=C(CNCc1cccc2ccccc12)Nc1ccccc1[N+](=O)[O-]	i	i	i	i	i	/	/	/	/
Cc1cc(/C=C2\SC(=S)N(C)C2=O)c(C)n1-c1ccc(O)cc1	i	i	i	-11*	i	i	i	i	i
O=C(CCl)Nc1cc(-c2ccccc2)nn1-c1ccccc1	i	i	i	-5.3*	i	i	i	i	57*
O=C(NCCN1CCOCC1)c1ccccc1N1C(=O)[C@@H]2Cc3c([nH]c4ccccc34)C(c3ccccc3)N2C1=O (stereo partly drawn)	i	i	i	-6.8*	i	i	i	i	i
COc1cccc(-n2nnnc2SCC(=O)Nc2ccccc2OC)c1	i	i	i	i	i	/	/	/	/
O=C(OC1CCCCC1=O)c1ccc(S(=O)(=O)Nc2ccccc2)cc1 (stereo not drawn)	i	i	i	-5.4*	i	i	i	i	i
Cc1ccc(NC(=O)Nc2cccnc2)cc1Cl	i	i	i	-4.7*	i	80%*	i	i	i
CC(=O)Nc1ccc(S(=O)(=O)Nc2nc3nc(-c4ccccc4)cc(-c4ccccc4)n3n2)cc1	i	i	i	-6.4*	i	81%*	i	i	i
Cc1ccc(N2C(=O)c3ccccc3NC2C(C)Cc2ccc3c(c2)OCO3)cc1 (stereo not drawn)	i	i	i	-5.1*	i	i	i	i	i
O=C(COc1ccc2ccccc2c1Br)Nc1ncn[nH]1	i	i	i	-4.5*	i	i	i	i	i
Cc1ccc(C(=O)N/C(=C/c2cccnc2)C(=O)NCc2ccco2)cc1	i	i	i	i	i	/	/	/	/
Cc1cc(C)c(NC(=O)C2CCN(c3cnccn3)CC2)c(C)c1	i	i	i	-6.1*	i	i	i	i	i
Cc1nn(C)c(C)c1CNC(=O)c1nn2c(c1Cl)NC(c1cccs1)CC2C(F)(F)F (stereo not drawn)	i	i	i	-8.7*	i	i	i	i	i
SMILES	RGS4 inh	MrgX1 ag	MrgX1 PAM	MrgX1 antagonist	RGS4 pot	MrgX1 ant reconf	HEK293 Ca flux	HEK293 Ca counter	HEK293 Ca cntr2
COc1ccc(CCn2c(=O)c3cccnc3n(Cc3cccc([N+](=O)[O-])c3)c2=O)cc1OC	i	i	i	i	i	/	/	/	/
COc1ccc(Cl)cc1S(=O)(=O)NC(C)C(=O)NCc1cccnc1 (stereo not drawn)	i	i	i	i	i	/	/	/	/
Cn1c(C(C)(O)C(O)c2ccccc2)nc2ccccc21 (stereo not drawn)	i	i	i	i	i	/	/	/	/
CN(C(=O)COC(=O)c1cccc(S(=O)(=O)N2CCCCCC2)c1)C1CCS(=O)(=O)C1 (stereo not drawn)	i	i	i	i	i	/	/	/	/
C=CCNC(=O)c1ccc(-n2cccc2)cc1	i	i	i	-8*	i	i	i	i	i
COc1ccc2c(C)cc(SCC(=O)N3CCOCC3)nc2c1	i	i	i	i	i	/	/	/	/
CC(=O)N1CCc2c(sc(NC(=O)Cc3ccc(C)cc3C)c2C#N)C1	i	i	i	i	i	/	/	/	/
O=C(Nc1ccccc1)Nc1cccc(C(F)(F)F)c1	i	i	i	-5.2*	i	84%*	i	i	i
CC1=Nc2ccc3ccccc3c2C1(C)C	i	i	i	-5.8*	i	i	i	i	i
COc1cccc(C(=O)Nc2cccc(C(=O)NCC(C)C)c2)c1	i	i	i	-6.5*	i	i	i	i	i
CC(C)(C)S(=O)(=O)c1cnc(N2CCOCC2)nc1N	i	i	i	i	i	/	/	/	/
CCC(=O)N(Cc1cc2cccc(C)c2[nH]c1=O)c1ccccc1OC	i	i	i	-5.3*	i	i	i	i	i
O=C(Cn1nnc(-c2ccc(CN3CCOCC3)cc2)n1)N(c1ccccc1)c1ccccc1	i	i	i	-8.6*	i	i	i	i	i

Assay outcomes as filed in PubChem BioAssay.
